Fewer inactive variants are shown than the library holds.
B1: tRNA (parent)
chain: GUUCCGUUGGCGUAAUGGUAACGCGUCUCCCUCCUAAGGAGAAGACUGCGGGUUCGAGUCCCGUACGGAACG

Variants of: B1
Experiment: yeast fitness relative to wild type (ratio to wild type); higher = fitter; tRNA-Arg(CCU), competitive growth, 37 C, YPD
Method in brief: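 Variants of the tRNA-Arg(CCU) gene were chemically synthesised with a 3% per-site mutation rate across 69 sites and placed at the native genomic locus in Saccharomyces cerevisiae. Six parallel replicates of the pooled strains were competed in YPD at 37°C for 24 hours, and gene amplicons from the start and end populations were read by 100-nucleotide paired-end sequencing. Darwinian fitness relative to wild type was derived from changes in genotype frequencies. Genotypes required ≥ 100 starting reads, and estimates < 0.5 were set to 0.5.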
For U8C C22A C33G G39C C46U C66U, the yeast fitness was 0.536. With U8C C22G C30G the yeast fitness was no more than 0.5. U8C C22G C49U A69U showed a yeast fitness of 0.573. For U8C C22G C60A, the yeast fitness was 0.609. Variant U8C C22U G23C C33G C49U has a yeast fitness of no more than 0.5. With U8C C22U U32C C46G U53G G68C the yeast fitness was no more than 0.5. With U8C C24A C49U the yeast fitness was no more than 0.5. For U8C C24A U35G G52A U64A, the yeast fitness was no more than 0.5. For U8C C24G A57G, the yeast fitness was no more than 0.5. With U8C C24G G38C U53G the yeast fitness was 0.635. Work on U8C C24U A42U G52C yielded a yeast fitness of no more than 0.5. With U8C C24U A65C the yeast fitness was 0.59. In the case of U8C C27A G52A C62G A69G, the yeast fitness is reported as no more than 0.5. Variant U8C C27A U47A G56C A69C has a yeast fitness of no more than 0.5. With U8C C27G A42G the yeast fitness was no more than 0.5. Variant U8C C27G A42G C60U U64A C66A G68A A69G has a yeast fitness of 0.543. In the case of U8C C27G C29A, the yeast fitness is reported as no more than 0.5. For U8C C27U C34G C60A, the yeast fitness was 0.503. Work on U8C C29A C34G A36G A40C U47A U64C yielded a yeast fitness of no more than 0.5. U8C C29A U54A gave a yeast fitness of no more than 0.5. Variant U8C C29G C30U C46U G48A has a yeast fitness of no more than 0.5. For U8C C30G C31G, the yeast fitness was 0.58. For U8C C30U U47A G67C, the yeast fitness was no more than 0.5. For U8C C31G A42G, the yeast fitness was 0.624. In the case of U8C C31G G51A G68C, the yeast fitness is reported as no more than 0.5. Variant U8C C31U A45C U47C has a yeast fitness of no more than 0.5. U8C C31U C46A C49A showed a yeast fitness of no more than 0.5. U8C C34G G48C U59C C60A A65G showed a yeast fitness of no more than 0.5. With U8C C34U the yeast fitness was 0.728. Variant U8C C46U G51C has a yeast fitness of no more than 0.5. With U8C C49G the yeast fitness was 1.01. U8C C49G C62A showed a yeast fitness of no more than 0.5. With U8C C55G the yeast fitness was 0.671. Work on U8C C55U yielded a yeast fitness of 0.754. For U8C C55U G58A, the yeast fitness was no more than 0.5. Variant U8C C61A has a yeast fitness of 0.763. For U8C C61U, the yeast fitness was 0.942. Variant U8C G9A A20C A70U has a yeast fitness of no more than 0.5. U8C G9A A42G G58U showed a yeast fitness of no more than 0.5. U8C G9A C22G U32G C49G C55G showed a yeast fitness of no more than 0.5. Variant U8C G9A C22G U32G G51C U64A C66U A69C has a yeast fitness of no more than 0.5. U8C G9A G12A gave a yeast fitness of 0.529. U8C G9A G12A C60U gave a yeast fitness of no more than 0.5. Variant U8C G9A U13A A15G A37U has a yeast fitness of 0.549. Work on U8C G9C A21C C24G G38A yielded a yeast fitness of 0.74. Work on U8C G10A G51A G58A yielded a yeast fitness of no more than 0.5. In the case of U8C G10A G67C, the yeast fitness is reported as 0.592. With U8C G10C G23C C29G G51A the yeast fitness was 0.72. For U8C G12A A21C, the yeast fitness was no more than 0.5. U8C G12A A65G showed a yeast fitness of 0.615. Variant U8C G12A G48C has a yeast fitness of 0.675. For U8C G12C, the yeast fitness was 0.853. Work on U8C G12C A70C yielded a yeast fitness of 0.686. With U8C G12C C55U A70C the yeast fitness was 0.542. With U8C G12C C61A G67A the yeast fitness was no more than 0.5. In the case of U8C G12C C62U, the yeast fitness is reported as 0.587. U8C G17A C46A A65G gave a yeast fitness of no more than 0.5. U8C G17C U26C C34A A45C G48A showed a yeast fitness of no more than 0.5. With U8C G18A G23C C31G G38C G41A the yeast fitness was 0.635. For U8C G18C, the yeast fitness was 0.684. With U8C G25C C31U A69C the yeast fitness was no more than 0.5. With U8C G25C G38C C49U A57U C66A the yeast fitness was no more than 0.5. With U8C G39C G68A the yeast fitness was no more than 0.5. With U8C G41A A65G the yeast fitness was 0.63. In the case of U8C G41C, the yeast fitness is reported as 0.88. Work on U8C G48A C55A G58C yielded a yeast fitness of no more than 0.5. Variant U8C G50A A70U has a yeast fitness of 0.736. With U8C G50C the yeast fitness was 0.663. Variant U8C G63C has a yeast fitness of 0.778. Work on U8C G68A yielded a yeast fitness of 0.741. U8C U13C C24A A37G gave a yeast fitness of 0.761. Variant U8C U13G C22U C49U A65U has a yeast fitness of no more than 0.5. Variant U8C U16A A21C C24G A37U C55U has a yeast fitness of no more than 0.5. For U8C U16A A21G, the yeast fitness was no more than 0.5. Variant U8C U16A U19A C22U U28C has a yeast fitness of no more than 0.5. In the case of U8C U16C A20C C24G C55A, the yeast fitness is reported as 0.729. U8C U19C showed a yeast fitness of 0.978. With U8C U19C C55G A70C the yeast fitness was no more than 0.5. In the case of U8C U19C G23C U53C, the yeast fitness is reported as no more than 0.5. Work on U8C U26A A43U A70U yielded a yeast fitness of 0.675. With U8C U26A C27A the yeast fitness was no more than 0.5. With U8C U26G C30U A40G the yeast fitness was no more than 0.5. U8C U28G A40U gave a yeast fitness of 0.588. With U8C U32C the yeast fitness was 0.81. For U8C U32G G50A A69U, the yeast fitness was 0.557. Variant U8C U35C has a yeast fitness of 0.899. Work on U8C U47A yielded a yeast fitness of 0.937. With U8C U47C U59A A70G the yeast fitness was no more than 0.5. U8G A14G G18A U47A gave a yeast fitness of no more than 0.5. U8G A14G G25A A36G A42U G68C showed a yeast fitness of no more than 0.5. In the case of U8G A14U G39A C55G, the yeast fitness is reported as no more than 0.5. U8G A14U G50A A57U A70G showed a yeast fitness of no more than 0.5. In the case of U8G A15C U28A, the yeast fitness is reported as no more than 0.5. Work on U8G A20G yielded a yeast fitness of 0.544. In the case of U8G A20G A37G A43G A70U, the yeast fitness is reported as no more than 0.5. In the case of U8G A20U A36G, the yeast fitness is reported as 0.635. In the case of U8G A20U G44C, the yeast fitness is reported as 0.558. Variant U8G A21U G68C has a yeast fitness of no more than 0.5. Variant U8G A37U G63C has a yeast fitness of no more than 0.5. For U8G A42U A43C, the yeast fitness was 0.51. Work on U8G A57C yielded a yeast fitness of no more than 0.5. U8G A69U showed a yeast fitness of 0.575. U8G C11U G48A A69U gave a yeast fitness of no more than 0.5. Variant U8G C24G G41A A65G has a yeast fitness of no more than 0.5. Work on U8G C24G U47C C61G yielded a yeast fitness of no more than 0.5. U8G C24U C29G C31A A45G C61U A65C G67A G68A gave a yeast fitness of no more than 0.5. In the case of U8G C27A, the yeast fitness is reported as 0.564. With U8G C29G A40U C61U A69C the yeast fitness was 0.648. U8G C30A G50C C62U G67U gave a yeast fitness of no more than 0.5. Variant U8G C30U A45G C60A C66U has a yeast fitness of no more than 0.5. Work on U8G C30U C31G C66G yielded a yeast fitness of no more than 0.5. In the case of U8G C34G C55G C62A G68A, the yeast fitness is reported as no more than 0.5. With U8G C34U A40G C46A the yeast fitness was no more than 0.5. U8G C49G U53C C60A showed a yeast fitness of no more than 0.5. U8G C49G U53C C60A A69U gave a yeast fitness of no more than 0.5. U8G C49U showed a yeast fitness of 0.668. For U8G C49U C55U, the yeast fitness was 0.549. Variant U8G G10A C11G U19G A40G C55U C60U has a yeast fitness of 0.511. Variant U8G G10C has a yeast fitness of no more than 0.5. U8G G10C A20G G58A gave a yeast fitness of no more than 0.5. U8G G10C A40C showed a yeast fitness of no more than 0.5. For U8G G17A A20C C22G C29G C34G A70G, the yeast fitness was no more than 0.5. With U8G G17A C24G the yeast fitness was no more than 0.5. Variant U8G G17A C31A C66U has a yeast fitness of no more than 0.5. For U8G G18A G50C A65U, the yeast fitness was 0.513. For U8G G18C A37G A40G, the yeast fitness was 0.546. In the case of U8G G23C, the yeast fitness is reported as no more than 0.5. U8G G25A A70C showed a yeast fitness of 0.544. U8G G41A C60G showed a yeast fitness of no more than 0.5. Variant U8G G48A C49G has a yeast fitness of no more than 0.5. Variant U8G G50C has a yeast fitness of no more than 0.5. Variant U8G G51A A65U has a yeast fitness of no more than 0.5. Work on U8G G56A yielded a yeast fitness of 0.568. U8G G67U showed a yeast fitness of 0.583. Variant U8G U13A C30U G39C has a yeast fitness of no more than 0.5. Work on U8G U13G G23C A40C G63A yielded a yeast fitness of no more than 0.5. In the case of U8G U16C A21U C22A U28G, the yeast fitness is reported as no more than 0.5. With U8G U26A C66U G67C the yeast fitness was 0.847. In the case of U8G U47A, the yeast fitness is reported as 0.602. Work on U8G U54G G56C yielded a yeast fitness of no more than 0.5. For G9A A14C C22G U54C C66U, the yeast fitness was no more than 0.5. G9A A14C U35C showed a yeast fitness of no more than 0.5. For G9A A14G A20C A42C, the yeast fitness was no more than 0.5. With G9A A14G C29G the yeast fitness was no more than 0.5. G9A A14G C60U C62U gave a yeast fitness of no more than 0.5. Work on G9A A14U A21C yielded a yeast fitness of 0.577. Variant G9A A14U A21U A69C has a yeast fitness of 0.755. Variant G9A A14U C29G C34A G63A has a yeast fitness of no more than 0.5. In the case of G9A A14U C46G C55U A69C, the yeast fitness is reported as no more than 0.5. For G9A A15C G58C, the yeast fitness was 0.581. Work on G9A A15U C31G U53A C55U A57C C60G G67C yielded a yeast fitness of no more than 0.5. In the case of G9A A15U C33G G39A C62A, the yeast fitness is reported as no more than 0.5. With G9A A15U U59A A65C the yeast fitness was 0.654. For G9A A20C, the yeast fitness was 0.871. G9A A20G C30U showed a yeast fitness of 0.71. In the case of G9A A21G, the yeast fitness is reported as 1.05. For G9A A21G C62U G63C A70C, the yeast fitness was 0.52. G9A A21U gave a yeast fitness of 0.693. For G9A A21U A36G A40C A69U, the yeast fitness was no more than 0.5. With G9A A36G G50C U64C the yeast fitness was 0.645. Variant G9A A36U C46U has a yeast fitness of no more than 0.5. With G9A A36U G39A G67A the yeast fitness was no more than 0.5. G9A A40C gave a yeast fitness of 0.881. G9A A40G showed a yeast fitness of 0.918. G9A A40G U64C gave a yeast fitness of 0.722. Variant G9A A42C C66U has a yeast fitness of 0.543. Variant G9A A42U U59A G67C has a yeast fitness of no more than 0.5.
